Here are results for 12 compounds from ChEMBL document CHEMBL1153739, “Chemical constituents of the bark of Machilus wangchiana and their biological activities” (J Nat Prod, 2009).

The structures appear in SMILES notation. pIC50: −log10 of the molar value.

A short description of assay [1]: Antiinflammatory activity in rat PMNC assessed as inhibition of platelet activating factor-induced beta-glucuronidase release at 10 uM treated 15 mins before PAF by spectrophotometry. It counts as functional.
Assay [2] is described as follows: Hepatoprotective activity in rat WB-F344 cells assessed as inhibition of D-galactosamine-induced cytotoxicity at 100 uM treated 1 hr before D-galactosamine challenge after 24 hrs by MTT assay. The assay is classed as functional. Summed up: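 Cells plated at 1 × 10⁴ per well in DMEM with 10% fetal calf serum, penicillin and streptomycin, precultured 24 h at 37 °C, 5% CO₂. Sample added in fresh medium 1 h before 50 mM DL-galactosamine for 24 h. Sample toxicity run in parallel without galactosamine. MTT 0.5 mg/mL for 4 h, formazan dissolved in DMSO, OD 490 nm, % inhibition calculated.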

Another assay deals with A2780. In words: Cytotoxicity against human A2780 cells. It counts as functional, cell-based.
The subject of the next assay is BGC-823. In words: Cytotoxicity against human BGC823 cells. It counts as functional, cell-based.

For `COc1cc([C@@H]2c3c(cc(OC)c(O)c3OC)C[C@@H](C)[C@H]2C)ccc1O`, the inhibition (usually the share of the control response that was lost under treatment) at 10 µM in assay [1] amounted to 47%.

With `COc1cc([C@@H](O)[C@@H](C)C(C)=O)ccc1O`, the inhibition at 100 µM in assay [2] came to 43%.

For `CCO[C@H](c1ccc(O)c(OC)c1)[C@@H](C)C(C)=O`, the inhibition at 100 µM in assay [2] was found to be 54%. In addition, the inhibition at 10 µM in assay [1] turned out to be 42%.

On to `COC(=O)c1cc(OC)c2c(c1-c1c(CO)cc(OC)c3c1OCO3)OCO2` [BICYCLOL], for which the inhibition at 100 µM in assay [2] amounted to 41%.

`COc1cc([C@@H](OC)[C@@H](C)C(C)=O)ccc1O`: in assay [2], the inhibition at 100 µM was determined as 47%. The inhibition at 10 µM in assay [1] was found to be 67%.

Take `COc1cc([C@H]2c3cc(O)c(OC)cc3C[C@@H](C)[C@@H]2C)ccc1O`: the inhibition at 10 µM in assay [1] was 48%.

Consider `COc1cc(C[C@@H](C)[C@@H](C)Cc2ccc(O)c(OC)c2)ccc1O` [MESODIHYDROGUAIARETIC ACID], for which the inhibition at 10 µM in assay [1] was found to be 54%.

As for `C#CCCCCCCCC/C=C/C1=C[C@H](C)OC1=O` [HAMABIWALACTONE A], in assay [1], the inhibition at 10 µM worked out at 60%.

Consider `C=C1OC(=O)/C(=C/CCCCCCCCCCCCCCCCC)[C@H]1O`, for which the results for the negative logarithm of the IC50 (pIC50) with A2780 and in the assay with BGC-823 were 5.58 and 6.89, respectively.

For `CC[C@@]1(O)C(=O)OCc2c1cc1n(c2=O)Cc2cc3ccccc3nc2-1` [CAMPTOTHECIN], in the assay on BGC-823, the pIC50 – broadly, the negative decadic logarithm of the IC50, by convention in mol/L – was 6.68.

Turning to `O=C(O)C[C@]12OC(=O)C[C@H]1O[C@@H]1Cc3c(O)cc(O)cc3O[C@@H]12`, the inhibition at 100 µM in assay [2] was determined as 40%. For the same compound, the inhibition at 10 µM in assay [1] is 46%.

As for `COc1cc([C@H]2OC(=O)[C@](C)(O)[C@@H]2C)ccc1O`, the inhibition at 100 µM in assay [2] amounted to 39%. For the same compound, the inhibition at 10 µM in assay [1] worked out at 76%.
